# ChEMBL document CHEMBL3779881, “Property Focused Structure-Based Optimization of Small Molecule Inhibitors of the Protein-Protein Interaction between Menin and Mixed Lineage Leukemia (MLL)” (J Med Chem, 2016)
# Active and inactive are the calls of the source. No cut-off for these calls is given here.
# Assays:
# Mus musculus [1] = test: Volume of distribution at steady state in C57BL/6 mouse at 15 mg/kg, iv after 24 hrs by LC-MS/MS analysis; type: ADME, organism-based; settings: in vivo
# Method in brief: (§1)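 Female C57BL/6 mice dosed iv at 15 mg/kg or orally at 30 mg/kg in 25% DMSO/25% PEG-400/50% PBS (v/v). Serial 50 μL blood samples collected over 24 h (8 h in one experiment), spun to plasma; concentrations by validated LC-MS/MS in positive-ion MRM mode; parameters from noncompartmental analysis.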
# [2] = target: T1, Menin/Histone-lysine N-methyltransferase 2A (Mus musculus) (UniProt O88559+P55200); test: Inhibition of menin-MLL interaction in MLL-AF9 transformed mouse bone marrow cells assessed as induction of cell differentiation measured as upregulation of Itgam expression level at 0.12 to 0.5 uM after 6 days by qRT-PCR analysis
# T1 sequence (O88559 whole entry, looked up): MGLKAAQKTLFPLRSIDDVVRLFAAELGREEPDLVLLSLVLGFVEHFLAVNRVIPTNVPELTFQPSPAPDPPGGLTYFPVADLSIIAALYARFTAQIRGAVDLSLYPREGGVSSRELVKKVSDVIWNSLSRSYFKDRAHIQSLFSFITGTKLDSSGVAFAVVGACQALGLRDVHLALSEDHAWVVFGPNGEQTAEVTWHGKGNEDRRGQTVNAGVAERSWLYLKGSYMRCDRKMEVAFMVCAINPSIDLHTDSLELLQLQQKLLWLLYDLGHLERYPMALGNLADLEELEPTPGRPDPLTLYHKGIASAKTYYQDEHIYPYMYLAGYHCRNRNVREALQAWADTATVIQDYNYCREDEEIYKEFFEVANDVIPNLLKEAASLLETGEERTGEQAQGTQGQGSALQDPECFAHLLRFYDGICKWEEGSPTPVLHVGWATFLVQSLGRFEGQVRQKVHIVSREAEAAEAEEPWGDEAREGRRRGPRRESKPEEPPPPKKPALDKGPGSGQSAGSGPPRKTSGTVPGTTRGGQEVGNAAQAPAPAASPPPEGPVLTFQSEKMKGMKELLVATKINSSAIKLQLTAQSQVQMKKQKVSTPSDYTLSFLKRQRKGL
# T1 sequence (P55200 whole entry, looked up): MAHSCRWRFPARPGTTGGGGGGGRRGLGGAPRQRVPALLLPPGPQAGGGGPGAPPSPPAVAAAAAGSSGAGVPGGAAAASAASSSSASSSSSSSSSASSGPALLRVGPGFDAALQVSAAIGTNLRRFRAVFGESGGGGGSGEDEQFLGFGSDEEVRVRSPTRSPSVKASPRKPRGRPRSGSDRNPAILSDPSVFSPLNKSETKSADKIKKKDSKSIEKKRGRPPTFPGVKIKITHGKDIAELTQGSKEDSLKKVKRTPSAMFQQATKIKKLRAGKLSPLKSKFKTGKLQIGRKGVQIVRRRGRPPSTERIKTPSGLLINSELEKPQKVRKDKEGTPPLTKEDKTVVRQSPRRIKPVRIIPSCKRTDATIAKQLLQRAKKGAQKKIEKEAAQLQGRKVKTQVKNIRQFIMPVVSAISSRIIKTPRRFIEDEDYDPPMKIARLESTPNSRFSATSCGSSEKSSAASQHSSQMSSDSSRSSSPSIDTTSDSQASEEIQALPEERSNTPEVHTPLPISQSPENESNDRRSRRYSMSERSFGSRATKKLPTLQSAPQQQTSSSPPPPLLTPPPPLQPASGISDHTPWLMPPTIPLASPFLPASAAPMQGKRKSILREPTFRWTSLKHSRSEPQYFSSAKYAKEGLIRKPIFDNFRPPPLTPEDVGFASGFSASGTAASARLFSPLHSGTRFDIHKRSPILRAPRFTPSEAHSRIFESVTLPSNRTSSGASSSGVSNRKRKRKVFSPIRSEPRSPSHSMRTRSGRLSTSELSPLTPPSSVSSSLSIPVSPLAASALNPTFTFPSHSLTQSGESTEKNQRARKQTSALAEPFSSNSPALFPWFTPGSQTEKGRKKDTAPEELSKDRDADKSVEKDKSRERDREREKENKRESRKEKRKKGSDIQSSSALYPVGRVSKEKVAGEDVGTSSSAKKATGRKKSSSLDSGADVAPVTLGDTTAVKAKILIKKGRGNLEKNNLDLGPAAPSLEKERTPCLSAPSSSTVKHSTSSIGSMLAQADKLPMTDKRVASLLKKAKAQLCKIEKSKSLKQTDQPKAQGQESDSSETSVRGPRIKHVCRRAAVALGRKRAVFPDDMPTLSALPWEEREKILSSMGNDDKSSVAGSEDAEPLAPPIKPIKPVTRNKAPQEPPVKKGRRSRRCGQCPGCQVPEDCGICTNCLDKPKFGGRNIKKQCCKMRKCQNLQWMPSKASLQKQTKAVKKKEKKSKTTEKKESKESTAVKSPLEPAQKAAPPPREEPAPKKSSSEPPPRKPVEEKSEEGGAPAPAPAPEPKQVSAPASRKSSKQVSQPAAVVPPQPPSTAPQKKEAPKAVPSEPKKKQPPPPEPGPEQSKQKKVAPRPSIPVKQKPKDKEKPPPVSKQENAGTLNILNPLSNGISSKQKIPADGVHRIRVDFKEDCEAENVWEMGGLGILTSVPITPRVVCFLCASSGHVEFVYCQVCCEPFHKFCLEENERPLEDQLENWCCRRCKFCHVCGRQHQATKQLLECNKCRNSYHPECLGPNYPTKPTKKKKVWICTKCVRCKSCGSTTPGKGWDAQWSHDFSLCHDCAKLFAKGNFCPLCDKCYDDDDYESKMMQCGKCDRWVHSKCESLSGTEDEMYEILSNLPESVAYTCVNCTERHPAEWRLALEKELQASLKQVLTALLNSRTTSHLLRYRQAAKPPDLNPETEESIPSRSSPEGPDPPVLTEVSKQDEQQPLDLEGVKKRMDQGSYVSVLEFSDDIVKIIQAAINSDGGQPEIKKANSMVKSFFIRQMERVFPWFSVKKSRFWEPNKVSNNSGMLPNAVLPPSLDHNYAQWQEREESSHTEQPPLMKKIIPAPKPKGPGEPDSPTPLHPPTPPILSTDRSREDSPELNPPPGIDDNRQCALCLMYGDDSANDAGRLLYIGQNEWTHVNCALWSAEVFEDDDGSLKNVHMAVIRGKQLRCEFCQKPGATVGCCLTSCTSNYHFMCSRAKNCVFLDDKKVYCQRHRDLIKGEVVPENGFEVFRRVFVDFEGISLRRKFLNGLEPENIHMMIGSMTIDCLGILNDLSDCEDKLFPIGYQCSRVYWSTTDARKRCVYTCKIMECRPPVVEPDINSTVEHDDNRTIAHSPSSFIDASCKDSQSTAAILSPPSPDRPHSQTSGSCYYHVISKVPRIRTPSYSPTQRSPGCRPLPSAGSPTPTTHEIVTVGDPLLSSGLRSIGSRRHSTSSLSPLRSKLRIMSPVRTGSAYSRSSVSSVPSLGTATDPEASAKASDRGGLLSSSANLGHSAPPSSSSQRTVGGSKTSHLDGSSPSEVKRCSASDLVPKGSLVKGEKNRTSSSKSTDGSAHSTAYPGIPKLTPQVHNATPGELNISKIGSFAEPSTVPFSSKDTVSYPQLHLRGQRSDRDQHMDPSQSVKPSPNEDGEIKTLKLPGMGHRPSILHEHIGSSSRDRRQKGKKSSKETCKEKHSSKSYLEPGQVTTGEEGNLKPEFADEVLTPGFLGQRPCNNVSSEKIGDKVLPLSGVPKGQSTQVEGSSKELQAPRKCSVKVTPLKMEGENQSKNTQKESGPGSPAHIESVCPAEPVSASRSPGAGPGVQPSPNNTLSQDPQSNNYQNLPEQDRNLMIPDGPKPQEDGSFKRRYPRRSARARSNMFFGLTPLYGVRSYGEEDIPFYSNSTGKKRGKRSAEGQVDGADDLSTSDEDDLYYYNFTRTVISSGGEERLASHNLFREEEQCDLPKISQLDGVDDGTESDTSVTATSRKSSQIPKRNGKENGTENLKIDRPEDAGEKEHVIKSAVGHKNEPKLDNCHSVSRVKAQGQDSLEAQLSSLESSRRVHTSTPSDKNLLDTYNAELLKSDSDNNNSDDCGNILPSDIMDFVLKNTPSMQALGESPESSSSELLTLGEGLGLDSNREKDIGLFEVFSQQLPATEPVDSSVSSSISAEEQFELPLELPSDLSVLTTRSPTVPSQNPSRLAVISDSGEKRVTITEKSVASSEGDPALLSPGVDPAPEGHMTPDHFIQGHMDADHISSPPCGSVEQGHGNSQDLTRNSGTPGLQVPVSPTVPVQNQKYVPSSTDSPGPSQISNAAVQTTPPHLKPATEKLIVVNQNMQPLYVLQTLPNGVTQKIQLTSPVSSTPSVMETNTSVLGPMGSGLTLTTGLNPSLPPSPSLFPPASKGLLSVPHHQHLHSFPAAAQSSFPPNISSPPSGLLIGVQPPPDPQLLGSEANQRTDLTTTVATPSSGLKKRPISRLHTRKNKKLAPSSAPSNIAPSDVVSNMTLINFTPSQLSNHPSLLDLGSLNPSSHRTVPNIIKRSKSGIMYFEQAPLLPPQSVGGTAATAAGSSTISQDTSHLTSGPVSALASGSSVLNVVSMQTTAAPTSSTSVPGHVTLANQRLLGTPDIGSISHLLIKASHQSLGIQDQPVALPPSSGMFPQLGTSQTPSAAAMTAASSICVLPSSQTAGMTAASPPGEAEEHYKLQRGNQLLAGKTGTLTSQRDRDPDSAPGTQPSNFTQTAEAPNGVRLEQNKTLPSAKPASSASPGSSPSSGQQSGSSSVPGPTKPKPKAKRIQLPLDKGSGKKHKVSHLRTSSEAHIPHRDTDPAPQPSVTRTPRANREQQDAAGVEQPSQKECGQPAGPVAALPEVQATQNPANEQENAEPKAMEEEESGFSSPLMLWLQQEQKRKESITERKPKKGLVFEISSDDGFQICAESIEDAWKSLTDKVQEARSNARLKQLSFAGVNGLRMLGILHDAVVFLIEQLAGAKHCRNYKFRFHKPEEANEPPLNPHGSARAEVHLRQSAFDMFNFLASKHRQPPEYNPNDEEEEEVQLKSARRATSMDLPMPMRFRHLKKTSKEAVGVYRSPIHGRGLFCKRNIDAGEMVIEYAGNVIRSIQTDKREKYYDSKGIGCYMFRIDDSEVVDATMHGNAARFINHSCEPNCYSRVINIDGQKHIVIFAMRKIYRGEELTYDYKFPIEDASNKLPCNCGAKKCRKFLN
# Method in brief: (§2)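 MLL-AF9 transformed murine bone marrow cells treated 6 days, then qRT-PCR. Hoxa9 and Meis1 normalised to β-actin; Itgam normalised to 18S rRNA; each referenced to DMSO-treated cells; mean ± SD, n = 2.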
# Mus musculus [3] = test: Toxicity in CB17 SCID mouse xenografted with human MV4-11 cells assessed as reduction in body weight at 45 mg/kg, ip qd administered for 2 weeks; type: organism-based; parameters: scale not given: the % may be the effect or the level left; settings: in vivo, 336 h
# Method in brief: (§3)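 MV4;11 cells in serum-free medium mixed 1:1 with Matrigel; 5×10^6 cells injected subcutaneously into the right flank of female mice aged 4–6 weeks. Dosing began at ~100 mm³ tumours; mice randomised, once-daily ip injections of vehicle or compound for 2 weeks.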
# Mus musculus [4] = test: Tmax in C57BL/6 mouse plasma at 30 mg/kg, po after 24 hrs by LC-MS/MS analysis; type: ADME, organism-based; settings: in vivo; method in brief: as §1
# [5] = Growth inhibition of Hoxa9/Meis1 transformed mouse bone marrow cells after 7 days by MTT assay; type: functional; settings: Bone marrow cell, 168 h
# MV4-11 [6] = test: Growth inhibition of human MV4-11 after 7 days by MTT assay; type: functional; settings: MV4-11, 168 h
# Method in brief: (§4)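 Cells in RPMI-1640/10% FBS/pen-strep/NEAA, seeded at 1×10^5/mL (MOLM-13, MV4;11) or 2×10^5/mL (HL-60), treated with compound or 0.25% DMSO for 7 days at 37 °C. Medium changed on day 4 with cell density reset and compound resupplied. MTT absorbance read at 570 nm; 2–3 experiments in quadruplicate, mean ± SD.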
# Mus musculus [7] = test: AUC in C57BL/6 mouse at 30 mg/kg, po after 24 hrs by LC-MS/MS analysis; type: ADME, organism-based; parameters: time < 24 hr, dose 30 mg/kg, route oral; settings: in vivo; method in brief: as §1
# Mus musculus [8] = test: Oral bioavailability in C57BL/6 mouse at 30 mg/kg after 24 hrs by LC-MS/MS analysis; type: ADME, organism-based; settings: in vivo; method in brief: as §1
# [9] = target: T1, Menin/Histone-lysine N-methyltransferase 2A (Mus musculus); test: Inhibition of menin-MLL interaction in MLL-AF9 transformed mouse bone marrow cells assessed as induction of cell differentiation measured as multilobed nuclei at 0.5 uM after 7 days by Cytospin/Wright-Giemsa staining assay
# Method in brief: (§5)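 MLL-AF9 transduced mouse bone marrow cells seeded at 3×10^5/mL, treated with compound or 0.25% DMSO at 37 °C, 5% CO2 for 7 days; cytospins stained with Wright–Giemsa and scored for morphology.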
# Mus musculus [10] = test: Cmax in C57BL/6 mouse plasma at 30 mg/kg, po after 24 hrs by LC-MS/MS analysis; type: ADME, organism-based; parameters: dose 30 mg/kg, route oral; settings: in vivo; method in brief: as §1
# [11] = target: T1, Menin/Histone-lysine N-methyltransferase 2A (Mus musculus); test: Inhibition of menin-MLL interaction in MLL-AF9 transformed mouse bone marrow cells assessed as downregulation of Meis1 expression level at 0.12 to 0.5 uM after 6 days by qRT-PCR analysis; method in brief: as §2
# Mus musculus [12] = test: AUC in C57BL/6 mouse at 15 mg/kg, iv after 24 hrs by LC-MS/MS analysis; type: ADME, organism-based; parameters: dose 15 mg/kg, time < 24 hr, route intravenous; settings: in vivo; method in brief: as §1
# MOLM-13 = test: Growth inhibition of human MOLM13 after 7 days by MTT assay; type: functional; settings: MOLM-13, 168 h; method in brief: as §4
# Plasma = test: Drug metabolism in C57BL/6 mouse plasma assessed as glucuronidation at 15 mg/kg, iv after 24 hrs by LC-MS/MS analysis; type: ADME, organism-based; settings: in vivo
# Method in brief: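 Female C57BL/6 mice given 15 mg/kg iv in 25% DMSO/25% PEG-400/50% PBS; serial plasma samples analysed by the same LC-MS/MS procedure as the PK work to detect glucuronide conjugates.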
# [13] = Clearance in C57BL/6 mouse at 15 mg/kg, iv after 24 hrs by LC-MS/MS analysis; type: ADME, organism-based; settings: in vivo; method in brief: as §1
# [14] = target: T1, Menin/Histone-lysine N-methyltransferase 2A (Mus musculus); test: Inhibition of menin-MLL interaction in MLL-AF9 transformed mouse bone marrow cells assessed as induction of cell differentiation measured as decreased nuclei to cytoplasm ratio at 0.5 uM after 7 days by Cytospin/Wright-Giemsa staining assay; method in brief: as §5
# [15] = target: T1, Menin/Histone-lysine N-methyltransferase 2A (Mus musculus); test: Inhibition of menin-MLL interaction in MLL-AF9 transformed mouse bone marrow cells assessed as induction of cell differentiation measured as highly vacuolated cytoplasm at 0.5 uM after 7 days by Cytospin/Wright-Giemsa staining assay; method in brief: as §5
# Mus musculus [16] = test: Half life in C57BL/6 mouse at 15 mg/kg, iv after 24 hrs by LC-MS/MS analysis; type: ADME, organism-based; settings: in vivo; method in brief: as §1
# MV4-11 [17] = test: Antitumor activity against human MV4-11 cells xenografted in CB17 SCID mouse assessed as tumor growth inhibition at 45 mg/kg, ip qd administered for 2 weeks; type: functional; settings: MV4-11, ip, 336 h, read-out: TGI; method in brief: as §3
# HL-60 = test: Growth inhibition of human HL60 after 7 days by MTT assay; type: functional; settings: HL-60, 168 h; method in brief: as §4
# [18] = Growth inhibition of MLL-AF9 transformed mouse bone marrow cells after 7 days by MTT assay; type: functional; settings: Bone marrow cell, 168 h
# [19] = target: T1, Menin/Histone-lysine N-methyltransferase 2A (Mus musculus); test: Inhibition of menin-MLL interaction in MLL-AF9 transformed mouse bone marrow cells assessed as downregulation of Hoxa9 expression level at 100 nM after 6 days by qRT-PCR analysis; method in brief: as §2
# [20] = target: Menin/Histone-lysine N-methyltransferase MLL (Homo sapiens, UniProt O00255); test: Inhibition of menin-MLL interaction (unknown origin) after 1 hr by fluorescence polarization assay; type: protein assay
# Menin = target: T2, Menin (Homo sapiens, UniProt O00255); test: Binding affinity to menin (unknown origin)
# T2 sequence (O00255 whole entry): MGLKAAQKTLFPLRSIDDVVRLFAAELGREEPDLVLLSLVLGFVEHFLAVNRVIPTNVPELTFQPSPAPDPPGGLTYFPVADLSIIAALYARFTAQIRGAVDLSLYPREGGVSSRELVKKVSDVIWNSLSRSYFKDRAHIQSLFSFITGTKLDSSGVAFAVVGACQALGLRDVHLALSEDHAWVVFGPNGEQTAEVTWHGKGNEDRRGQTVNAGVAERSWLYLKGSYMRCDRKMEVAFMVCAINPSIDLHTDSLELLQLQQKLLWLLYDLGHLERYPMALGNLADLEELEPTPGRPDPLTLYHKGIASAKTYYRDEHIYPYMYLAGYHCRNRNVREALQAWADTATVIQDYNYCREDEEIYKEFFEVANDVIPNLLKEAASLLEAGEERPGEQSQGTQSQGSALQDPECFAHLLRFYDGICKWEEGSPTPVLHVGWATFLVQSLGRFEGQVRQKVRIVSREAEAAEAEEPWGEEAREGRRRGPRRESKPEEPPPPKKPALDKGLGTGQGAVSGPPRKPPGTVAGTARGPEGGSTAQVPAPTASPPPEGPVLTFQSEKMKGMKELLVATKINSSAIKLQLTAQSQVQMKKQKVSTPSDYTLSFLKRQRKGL
# Bone marrow cell = test: Selectivity index, ratio of GI50 for Hoxa9/Meis1 transformed mouse bone marrow cells to GI50 for MLL-AF9 transformed mouse bone marrow cells; type: functional
structure (smiles),measurement,setting,value
N#Cc1cc2cc(CN3CCC(Nc4ncnc5sc(CC(F)(F)F)cc45)CC3)c(O)cc2n1Cc1cn[nH]c1,Vdss,Mus musculus [1],2.347 L/kg
same,inhibition,[2],Active
same,Activity,Mus musculus [3],< 10%
same,Tmax,Mus musculus [4],2 h
same,GI50,[5],9000 nM
same,GI50,MV4-11 [6],175 nM
same,AUC,Mus musculus [7],18090 ng·h/mL
same,F,Mus musculus [8],51%
same,inhibition,[9],Active
same,Cmax,Mus musculus [10],4572 ng/mL
same,inhibition,[11],Active
same,AUC,Mus musculus [12],17897 ng·h/mL
same,GI50,MOLM-13,268 nM
same,Drug metabolism,Plasma,metabolite_detected
same,clearance,[13],14 mL/min/kg
same,inhibition,[14],Active
same,inhibition,[15],Active
same,t1/2,Mus musculus [16],1.6 h
same,inhibition in vivo at 45 mg/kg,MV4-11 [17],80%
same,GI50,HL-60,> 6000 nM
same,GI50,[18],83 nM
same,inhibition,[19],50%
same,IC50,[20],21 nM
same,Kd,Menin,6.5 nM
same,RatioGI50,Bone marrow cell,108
